Measured values from different studies.
Protocols differ between the studies behind these lines.
PPARG: Peroxisome proliferator-activated receptor gamma (PPARG, Homo sapiens, UniProt P37231)

Structure (SMILES) | target | test | setting | endpoint | result
CC(C)(Oc1ccc(CCNC(=O)c2ccc(Cl)cc2)cc1)C(=O)O | PPARG | binding, ITC |  | Kd | 30.3 µM
CCCCCCCCCCCCCCCCC#CC(=O)O | DNA topoisomerase 1 (TOP1, Homo sapiens, UniProt P11387) | enzyme activity, inhibitor |  | EC50 | 20500 nM
CC1(C)C=Cc2c(ccc3c2OC[C@@H](c2ccc(O)cc2O)C3)O1 | PPARG | binding, ITC |  | Kd | 14.6 µM
O=C(CCCCCCC(=O)Nc1ccc([C@H]2O[C@@H](CSc3nc(-c4ccccc4)c(-c4ccccc4)o3)C[C@@H](c3ccc(CO)cc3)O2)cc1)NO | Histone deacetylase 5 (HDAC5, Homo sapiens, UniProt Q9UQL6) | cell-free assay |  | Kd | > 30.2 µM
Cc1cnc(-c2ccc(-c3ccc(NC(=O)Nc4c(F)cc(F)cc4F)cc3F)c3c2C(=O)NC3)[nH]1 | Discoidin domain-containing receptor 2 (DDR2, Homo sapiens, UniProt Q16832) | binding, competition with immobilised ligand |  | Kd | 0.003 µM
CCn1cncc1Cn1c(CN2CCC(c3cccc(OCc4ccc(F)cc4F)n3)CC2)nc2ccc(C(=O)O)cc21 | Glucagon-like peptide 1 receptor (GLP1R, Homo sapiens, UniProt P43220, L260F) | cAMP, agonist, TR-FRET |  | EC50 | 0.09 nM
COc1ccc(-c2nsc(NC(=O)[C@@H]3C[C@H]3C)c2C)cc1 | Metabotropic glutamate receptor 5 (GRM5, Homo sapiens, UniProt P41594) | calcium signal, agonist |  | EC50 | > 25000 nM
CCCCOc1nc(N)c2[nH]c(=O)n(CCN)c2n1 | Toll-like receptor 8 (TLR8, Homo sapiens, UniProt Q9NR97) | reporter gene, agonist |  | EC50 | 209000 nM
CC[C@H](C)[C@H](NC(=O)[C@H](CC(=O)O)NC(=O)[C@H](CO)NC(=O)[C@@H](NC(=O)[C@H](Cc1ccccc1)NC(=O)[C@@H](NC(=O)CNC(=O)[C@H](CC(=O)O)NC(=O)[C@H](C)NC(=O)[C@@H](N)Cc1c[nH]cn1)[C@@H](C)O)[C@@H](C)O)C(=O)N[C@@H](CC(N)=O)C(=O)N[C@@H](CCCCN)C(=O)N[C@H](C(=O)N[C@@H](CC(C)C)C(=O)N[C@@H](CC(=O)O)C(=O)N[C@@H](CC(=O)O)C(=O)N[C@@H](CCSC)C(=O)N[C@@H](C)C(=O)N[C@@H](C)C(=O)N[C@@H](CCCCN)C(=O)N[C@@H](CCC(=O)O)C(=O)N[C@@H](Cc1ccccc1)C(=O)N[C@@H](CC(C)C)C(=O)N[C@@H](CCCCN)C(=O)N[C@@H](Cc1c[nH]c2ccccc12)C(=O)N[C@@H](CC(C)C)C(=O)N[C@H](C(=O)N[C@@H](CC(N)=O)C(=O)N[C@H](C(=O)N[C@@H](CCCCN)C(=O)N[C@H](C(=O)N[C@H](C(=O)N[C@@H](CCC(N)=O)C(=O)O)[C@@H](C)O)C(C)C)[C@@H](C)O)[C@@H](C)CC)[C@@H](C)CC | Glucagon-like peptide 1 receptor (GLP1R, Homo sapiens, UniProt P43220) | reporter gene, agonist, luciferase |  | EC50 | 2.79 nM
CCOCc1nc(O)c(-c2nnc(Cc3ccc(Cl)cn3)o2)c(O)c1-c1c(OC)cccc1OC | Apelin receptor (Rattus norvegicus, UniProt Q9JHG3) | cAMP, agonist |  | EC50 | 0.02 nM
COc1cc(Nc2ncc3c(n2)-c2ccc(Cl)cc2C(c2c(F)cccc2OC)=NC3)ccc1C(=O)NCCOCCOCCNC(=O)COc1cccc2c1C(=O)N(C1CCC(=O)NC1=O)C2=O (centres unmarked) | Ferrochelatase, mitochondrial (FECH, Homo sapiens, UniProt P22830) | binding | lysate | Kd | 6.43 µM
